Data: PMC8311649 (Journal of Medicinal Chemistry, 2021)

Tests used:
[1] = Metabolic stability across all matrixes and species; format: in vitro ADME; details: CD-1 (mouse), Sprague-Dawley (rat), beagle (dog), cynomolgus monkey, human, intestinal S9, liver S9 and plasma
[2] = Bidirectional permeability through Caco-2 monolayers; format: in vitro ADME, human; details: human, Caco-2, pH 7.4, recovery (%), 5 µM, 120 minutes
[3] = test system: Caco-2 cell monolayers; assay: as above; format: in vitro ADME, human; details: for significant efflux: from ER and Papp (B-to-A); for absorption potential classification: from Papp (A-to-B)
[4] = Oral bioavailability PK screening in rats; format: in vivo; details: rat; oral gavage; dose not given
In short: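 Rats were dosed orally with the ester prodrug. F is percent absolute oral bioavailability, corrected for the molecular-weight difference between prodrug and parent.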

[5] = Metabolic stability, plasma; format: in vitro ADME; details: human
[6] = Metabolite profiling in cryopreserved hepatocytes; format: in vitro ADME; details: all species
[7] = test system: strains expressing class C and OXA-48 β-lactamases; assay: Ceftibuten rescue against representative ceftibuten-resistant strains; format: cell-based, K. pneumoniae and E. coli; details: ceftibuten fixed at 1 μg/mL
In short: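 Clinical isolates of E. coli and K. pneumoniae carrying the named β-lactamase classes were tested with ceftibuten held at 1 μg/mL. The value is the minimum concentration of the β-lactamase inhibitor that restores ceftibuten antibacterial activity.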

[8] = target: SHV-5 (class A) (Klebsiella pneumoniae, UniProt P0A3M1); assay: β-lactamase inhibition assay, SHV-5; format: biochemical
SHV-5 (class A), sequence (P0A3M1 22-286, species assumed): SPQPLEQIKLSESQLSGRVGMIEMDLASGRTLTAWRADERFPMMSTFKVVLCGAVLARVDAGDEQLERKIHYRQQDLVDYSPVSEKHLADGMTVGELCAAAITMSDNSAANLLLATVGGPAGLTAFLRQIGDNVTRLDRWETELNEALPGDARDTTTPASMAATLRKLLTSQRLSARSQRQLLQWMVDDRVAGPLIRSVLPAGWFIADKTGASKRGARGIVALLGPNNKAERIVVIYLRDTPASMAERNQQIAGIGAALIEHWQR

[9] = test system: E. coli expressing TEM-1 + CTX-M-15, CTX-M-15, or KPC-2 + SHV-12; assay: Murine ascending UTI model; set-up: species or system C3H/HeJ mice; details: mouse, in vivo

## CCC(=O)N[C@H]1Cc2cccc(C(=O)O)c2OB1O [compound 5, (R)-2-Hydroxy-3-propionamido-3,4-dihydro-2H-benzo[e][1,2]oxaborinine-8-carboxylic Acid]
[1]
  half-life at 3 µM: > 120 min
[2]; A-to-B
  recovery at 120 min, 5 µM: 103%
[2]; B-to-A
  recovery at 120 min, 5 µM: 106%
[3]
  significant efflux: no
  absorption potential classification: low (Papp (A-to-B) < 1.0 × 10^–6 cm/s: low)

## CCC(=O)N[C@H]1Cc2cccc(C(=O)OCOC(=O)C(CC)CC)c2OB1O [compound 36, ((2-Ethylbutanoyl)oxy)methyl (R)-2-Hydroxy-3-propionamido-3,4-dihydro-2H-benzo[e][1,2]oxaborinine-8-carboxylate]
[4]
  oral bioavailability (F) in rats: highest oral bioavailability
[5]
  half-life at 3 µM: ~11 min
[6]; 2 µM and 20 µM, 37 °C, 240 min
  parent remaining after hepatocyte incubation: 0–5%
[6]; metabolite identified as 5 (hydrolysis)
  metabolites detected after hepatocyte incubation: one metabolite
[2]; A-to-B
  recovery at 120 min, 5 µM: 90%
[2]; B-to-A
  recovery at 120 min, 5 µM: 98%
[3]
  significant efflux: yes (ER ≥ 2.0 and Papp (B-to-A) ≥ 1.0 × 10^–6 cm/s)
  absorption potential classification: high (Papp (A-to-B) ≥ 1.0 × 10^–6 cm/s: high)

## CCC(=O)N[C@H]1Cc2cccc(C(=O)OCOC(=O)C(C)(C)C)c2OB1O [compound 20, (Pivaloyloxy)methyl (R)-2-Hydroxy-3-propionamido-3,4-dihydro-2H-benzo[e][1,2]oxaborinine-8-carboxylate]
[4]
  oral bioavailability (F) in rats: highest oral bioavailability

## C#CCCC(=O)N[C@H]1Cc2cccc(C(=O)O)c2OB1O [compound 12, (R)-2-Hydroxy-3-(pent-4-ynamido)-3,4-dihydro-2H-benzo[e][1,2]oxaborinine-8-carboxylic Acid]
[7]
  activity rescuing ceftibuten (in words): reduced activity

## CC(F)(F)CCC(=O)N[C@H]1Cc2cccc(C(=O)O)c2OB1O [compound 14, (R)-3-(4,4-Difluoropentanamido)-2-hydroxy-3,4-dihydro-2H-benzo[e][1,2]oxaborinine-8-carboxylic Acid]
[8]
  IC50: 6 nM
[7]
  activity rescuing ceftibuten (in words): reduced activity

## Nc1nc(/C(=C/CC(=O)O)C(=O)N[C@@H]2C(=O)N3C(C(=O)O)=CCS[C@H]23)cs1 [CTB, ceftibuten]
[9]
  cfu reductions in the bladder: ≤ 2 log10
  cfu reductions in urine: ≤ 2 log10
[9]; sc
  cfu reductions in the kidneys: minimal cfu reductions

## O=C(CCC(F)(F)F)N[C@H]1Cc2cccc(C(=O)O)c2OB1O [compound 7, (R)-2-Hydroxy-3-(4,4,4-trifluorobutanamido)-3,4-dihydro-2H-benzo[e][1,2]oxaborinine-8-carboxylic Acid]
[7]
  activity rescuing ceftibuten (in words): reduced activity
